In ChEMBL document CHEMBL1126303, “Syntheses and affinities of novel organometallic-labeled estradiol derivatives: a structure-affinity relationship” (J Med Chem, 1992) one finds RBA data, which are given here for ten molecules.

Where “and” joins values, the source holds several entries; their conditions need not be identical. Equal values may be shown once.

This assay has as its target Estrogen receptor (Ovis aries) (UniProt P49885+Q9TU15). Put plainly: Relative binding affinity against the estrogen receptor using lamb uterine cytosol as a source of receptor and [3H]-estradiol as a tracer. The format is protein assay. The conditions noted are these: Uterus. In short, it runs like this: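 Competitive radiometric binding on lamb uterine cytosol (105000g supernatant in 0.05 M Tris-HCl, 0.25 M sucrose, 0.1% β-mercaptoethanol, pH 7.4), 5 mg protein/mL. Incubated 3 h at 0 °C with 2 × 10⁻⁹ M [³H]estradiol plus competitor at nine concentrations, 1×10⁻¹⁰ to 1×10⁻⁶ M. Bound/free separated by protamine sulfate precipitation and filtration, then scintillation counting. Logit-transformed; RBA = IC50 estradiol/competitor ×100; mean of two determinations.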

Chain of Estrogen receptor (Ovis aries) (Q9TU15 whole entry, looked up, chain 1 of 2): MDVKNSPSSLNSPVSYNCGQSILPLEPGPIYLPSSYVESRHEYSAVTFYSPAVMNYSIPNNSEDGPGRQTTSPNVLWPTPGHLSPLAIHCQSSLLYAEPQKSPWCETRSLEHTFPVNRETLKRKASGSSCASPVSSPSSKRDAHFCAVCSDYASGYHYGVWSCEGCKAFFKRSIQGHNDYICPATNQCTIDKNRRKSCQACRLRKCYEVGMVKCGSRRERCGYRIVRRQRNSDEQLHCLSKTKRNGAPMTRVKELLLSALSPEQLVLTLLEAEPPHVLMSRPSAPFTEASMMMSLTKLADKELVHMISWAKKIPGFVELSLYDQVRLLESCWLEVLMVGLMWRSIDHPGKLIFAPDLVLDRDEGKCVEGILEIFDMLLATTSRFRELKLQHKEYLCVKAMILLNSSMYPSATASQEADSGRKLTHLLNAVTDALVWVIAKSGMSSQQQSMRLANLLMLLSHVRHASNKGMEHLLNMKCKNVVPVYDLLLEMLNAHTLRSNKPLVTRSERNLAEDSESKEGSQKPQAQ
Chain of Estrogen receptor (Ovis aries) (P49885 whole entry, looked up, chain 2 of 2): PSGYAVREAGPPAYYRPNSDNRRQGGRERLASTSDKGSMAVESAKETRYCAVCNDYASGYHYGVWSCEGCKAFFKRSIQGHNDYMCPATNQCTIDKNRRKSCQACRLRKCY

17alpha-ferrocenyl-17beta-estradiol yielded an RBA of 15%.

Consider [Cp Ru(eta5-17beta-estradienonyl)], for which the RBA was determined as 0.1%.

As to “(17alpha)-[Cp Ruphenyl]-17beta-estradiol)][CF3SO3]”, the RBA was determined as 0%.

As to “(17-alpha(phenylethynyl)-17beta-estradiol)tricarbonylchromium”, the RBA worked out at 24%.

As to `C[C@]12CC[C@@H]3c4ccc(O)cc4CC[C@H]3[C@@H]1CC[C@@]2(O)C#Cc1ccccc1`, the RBA worked out at 27%.

In the case of “alpha [Cp Ru[eta5-17beta-estradienonyl] [BF4]”, the RBA is 0.44% and 0.46%.

On to `C[C@]12CC[C@@H]3c4ccc(O)cc4CC[C@H]3[C@@H]1CC[C@@]2(O)c1ccccc1`, for which the RBA worked out at 25%.

“(alpha,beta)-[Cp Ru(17beta-estradiol)][PF6-]” registered an RBA of 0.1%.

On to “(17-alpha-phenyl-17beta-estradiol)tricarbonylchromium”, for which the RBA was found to be 11%.

As for “(alpha,beta)-[Cp*Ru(17beta-estradiol)][CF3SO3]”, the RBA came to 2.9%.
